Measurements of several laboratories.
Each line is one published result; the experiments were not run side by side.
BCHE: Cholinesterase (BCHE, Homo sapiens, UniProt P06276)

CCN(CC)CCCC[C@H](NC(=O)[C@H](CC(C)C)NC(=O)[C@H](C)NC(=O)[C@H](Cc1ccccc1)NC(=O)c1ccc(C(C)(C)C)cc1)C(=O)N[C@@H](CO)C(=O)OC — ΔTm (Chromatin remodeling regulator CECR2 (CECR2, Homo sapiens, UniProt Q9BXF3); thermal stability, DSF; 25 µM): 0.58 °C
C#Cc1n[nH]c2c(-c3cn(C(C)c4ccccn4)c(=O)[nH]c3=O)cc(F)cc12 (centres unmarked) — inhibition (Fibroblast growth factor receptor 1 (FGFR1, Homo sapiens, UniProt P11362, V561M); enzyme activity, inhibitor; 1 µM): 11.4%
C=CCn1c2cc(OC(=O)CCN3CCN(Cc4ccccc4)CC3)ccc2c2ccnc(C)c21 — inhibition (BCHE; enzyme activity, inhibitor, Ellman; 1 µM): 29.9%
Cc1nn(C)cc1-c1nc2c(N3CCN(Cc4ccc(Cl)cc4)CC3)c(Cl)cnc2[nH]1 — remaining binding (Interferon-induced, double-stranded RNA-activated protein kinase (EIF2AK2, Homo sapiens, UniProt P19525); binding, competition with immobilised ligand; 1 µM): 95%
COc1ncccc1-c1cnn2ccc(N3CCN(C(=O)OC(C)C)CC3)nc12 — remaining binding (Dual specificity mitogen-activated protein kinase kinase 5 (MAP2K5, Homo sapiens, UniProt Q13163); binding, competition with immobilised ligand; 1 µM): 65%
C=CCn1c2cc(OC(=O)CCCCN3CCN(Cc4ccccc4C)CC3)ccc2c2ccnc(C)c21 — inhibition (BCHE; enzyme activity, inhibitor, Ellman; 1 µM): 39.8%
Nc1ncc(-c2nc(N3CCOCC3)nc(N3CCOCC3)n2)c(C(F)F)n1 — remaining binding (Peripheral plasma membrane protein CASK (CASK, Homo sapiens, UniProt O14936); binding, competition with immobilised ligand; 10 µM): 77%
NC(=O)c1cccc(-c2cccc(OC(=O)NC3CCCCC3)c2)c1 — kinact/KI (Cocaine esterase (CES2, Homo sapiens, UniProt O00748); enzyme activity, inhibitor; pH 7.4): 3900 M⁻¹ s⁻¹
